Assays:
human CYP1B1 = target: T1, human CYP1B1 (Homo sapiens, UniProt Q16678); assay: Oxidation of flavonoids by reconstituted purified CYP1B1, products by LC-MS/MS; type: in vitro ADME; conditions: LC-MS/MS product detection
T1 sequence (Q16678 1-543): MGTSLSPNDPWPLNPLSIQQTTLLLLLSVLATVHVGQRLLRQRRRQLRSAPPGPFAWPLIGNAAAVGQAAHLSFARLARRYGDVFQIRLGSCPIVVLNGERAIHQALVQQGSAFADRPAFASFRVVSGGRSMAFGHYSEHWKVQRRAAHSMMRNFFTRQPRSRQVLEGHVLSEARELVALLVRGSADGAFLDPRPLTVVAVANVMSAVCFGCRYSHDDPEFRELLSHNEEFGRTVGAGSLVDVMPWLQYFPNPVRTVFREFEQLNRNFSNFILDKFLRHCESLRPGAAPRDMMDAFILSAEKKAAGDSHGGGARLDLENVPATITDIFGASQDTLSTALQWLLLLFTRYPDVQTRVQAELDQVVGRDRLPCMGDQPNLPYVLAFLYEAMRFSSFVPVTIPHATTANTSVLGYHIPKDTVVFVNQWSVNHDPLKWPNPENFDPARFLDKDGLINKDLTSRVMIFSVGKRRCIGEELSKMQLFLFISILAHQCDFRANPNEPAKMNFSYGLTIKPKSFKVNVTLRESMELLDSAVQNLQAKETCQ

human CYP2A13 = target: T2, human CYP2A13 (Homo sapiens, UniProt Q16696); assay: Oxidation of flavonoids by reconstituted purified CYP2A13, products by LC-MS/MS; type: in vitro ADME; conditions: LC-MS/MS product detection
T2 sequence (Q16696 1-494): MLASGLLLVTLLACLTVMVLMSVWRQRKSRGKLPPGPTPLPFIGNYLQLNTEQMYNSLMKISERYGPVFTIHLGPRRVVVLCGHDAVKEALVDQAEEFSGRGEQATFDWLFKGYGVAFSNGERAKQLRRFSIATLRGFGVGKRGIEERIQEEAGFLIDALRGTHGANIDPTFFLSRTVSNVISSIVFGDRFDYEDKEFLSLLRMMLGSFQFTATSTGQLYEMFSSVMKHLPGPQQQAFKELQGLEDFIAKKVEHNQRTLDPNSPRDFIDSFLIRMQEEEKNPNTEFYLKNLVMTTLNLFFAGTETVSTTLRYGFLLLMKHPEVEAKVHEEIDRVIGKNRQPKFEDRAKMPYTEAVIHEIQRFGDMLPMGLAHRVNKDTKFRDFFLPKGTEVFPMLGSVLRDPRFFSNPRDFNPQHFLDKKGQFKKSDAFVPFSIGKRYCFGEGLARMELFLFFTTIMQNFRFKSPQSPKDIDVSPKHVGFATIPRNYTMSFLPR
How it was run: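 Reconstituted system of purified E. coli-expressed human CYP2A13 (50 pmol), NADPH-P450 reductase (100 pmol), cytochrome b5 (100 pmol) and DLPC (50 μg). Flavonoid at 60 μM, 1 min preincubation, then NADPH-generating system added; 37 °C, 20 min. Stopped with ice-cold CH3CN, spun, supernatant run on positive-ESI LC-MS/MS. Products were identified from fragment ion spectra; rates were quantified with available standards, three separate determinations.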

Row | Extent of oxidation by CYP1B1 (in words) (human CYP1B1) | Extent of oxidation by CYP2A13 (in words) (human CYP2A13) | SMILES
1 | good substrate | – | COc1ccc(-c2cc(=O)c3ccccc3o2)cc1OC [3′4′diMeF, 3′,4′-Dimethoxyflavone]
2 | only small amounts of products | only small amounts of products | COc1ccc(-c2cc(=O)c3c(O)cc(O)cc3o2)cc1OC [3′4′diMe57diOHF, 3′,4′-dimethoxy-5,7-dihydroxyflavone]

Reference: paper PMC9896170 (Xenobiotica; the fate of foreign compounds in biological …, 2022)
